Experimental data: ChEMBL document CHEMBL4732138, “Evaluation of the Structure-Activity Relationship of Microtubule-Targeting 1,2,4-Triazolo[1,5-a]pyrimidines Identifies New Candidates for Neurodegenerative Tauopathies” (J Med Chem, 2021)

What was measured:
[1] = n-octanol-water distribution coefficient, log D of the compound at pH 7.4 by shake flask method; format: physicochemical
Procedure, shortened: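 Distribution coefficient between n-octanol and water at pH 7.4, measured by shake-flask method.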

Tubulin (Homo sapiens) [2] = biological target: T1, Tubulin (Homo sapiens) (UniProt P68371+Q9H4B7+P0DPH7+P68366+Q13509+Q71U36+P04350+Q3ZCM7+P07437+P68363+Q9BQE3+Q6PEY2+Q13885+Q9BVA1+Q9BUF5); experiment: Stabilization of microtubules in human QBI293 cells assessed as fold change in acetylated tubulin levels at 1 uM after 4 hrs by ELISA relative to DMSO; format: cell-based
Procedure, shortened: (§1)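 QBI293 cells were grown in DMEM with 10% FBS, 2 mM L-glutamine and penicillin/streptomycin, then plated at 6 × 10^5 cells/well and left overnight. Medium was replaced with fresh medium holding vehicle (DMSO) or compound, and cells were incubated 4 h. Whole-cell extract supernatants were protein-normalized by BCA assay. AcTub and α-tubulin were quantified by ELISA against standard curves. Values are fold-change over DMSO, analysed by one-way ANOVA.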

Tubulin (Homo sapiens) [3] = biological target: T1, Tubulin (Homo sapiens); experiment: Stabilization of microtubules in human QBI293 cells assessed as fold change in acetylated tubulin levels at 10 uM after 4 hrs by ELISA relative to DMSO; format: cell-based; procedure, shortened: as §1
Tubulin (Homo sapiens) [4] = biological target: T1, Tubulin (Homo sapiens); experiment: Stabilization of microtubules in human QBI293 cells assessed as fold change in alpha tubulin levels at 1 uM after 4 hrs by ELISA relative to DMSO; format: cell-based; procedure, shortened: as §1
Tubulin (Homo sapiens) [5] = biological target: T1, Tubulin (Homo sapiens); experiment: Stabilization of microtubules in human QBI293 cells assessed as fold change in alpha tubulin levels at 10 uM after 4 hrs by ELISA relative to DMSO; format: cell-based; procedure, shortened: as §1
Tubulin (Homo sapiens) [6] = biological target: T1, Tubulin (Homo sapiens); experiment: Stabilization of microtubules in human QBI293 cells assessed as fold change in acetylated tubulin levels at 1 uM after 4 hrs by ELISA relative to cevipabulin; format: cell-based
Tubulin (Homo sapiens) [7] = biological target: T1, Tubulin (Homo sapiens); experiment: Stabilization of microtubules in human QBI293 cells assessed as fold change in acetylated tubulin levels at 10 uM after 4 hrs by ELISA relative to cevipabulin; format: cell-based
Tubulin (Homo sapiens) [8] = biological target: T1, Tubulin (Homo sapiens); experiment: Stabilization of microtubules in human QBI293 cells assessed as decrease in alpha-tubulin levels at 1 to 10 uM after 4 hrs by ELISA relative to control; format: cell-based; design: scale not given: the % may be the effect or the level left; details: dose 1-10 µM
Procedure, shortened: (§2)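 QBI293 cells are grown in DMEM with 10% FBS, 2 mM L-glutamine and penicillin/streptomycin, plated at 6 × 10^5 cells/well and incubated overnight. […] Acetyl- and total α-tubulin in whole-cell extract supernatants are measured by ELISA against standard curves, with protein by BCA. Values are fold-change over DMSO; AcTub is also given relative to 100 nM cevipabulin positive control. Significance is by one-way ANOVA.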

Tubulin (Homo sapiens) [9] = biological target: T1, Tubulin (Homo sapiens); experiment: Stabilization of microtubules in human QBI293 cells assessed as increase in acetylated tubulin levels after 4 hrs by ELISA; format: cell-based; procedure, shortened: as §2
[10] = n-octanol/water, read-out: logD

In the case of `CC(C)[C@@H](C)Nc1c(-c2ccc(C#N)cc2F)c(Cl)nc2ncnn12` (stereo in doubt; 67), the logD [1, 10] was 2.9.
Compound `CC(C)[C@@H](C)Nc1c(-c2ccccc2F)c(Cl)nc2ncnn12` has a fold change (FC) (Tubulin (Homo sapiens) [2]) of 0.95, a fold change (FC) (Tubulin (Homo sapiens) [3]) of 2.1 and a fold change (FC) (Tubulin (Homo sapiens) [4]) of 1. The fold change (FC) (Tubulin (Homo sapiens) [5]) was 1.04, the fold change (FC) (Tubulin (Homo sapiens) [6]) was 0.2 and the fold change (FC) (Tubulin (Homo sapiens) [7]) was 0.43. It also gave a logD [1, 10] of 2.95.
`C[C@H](Nc1c(-c2c(F)cc(Cl)cc2F)c(Cl)nc2ncnn12)C(F)(F)F` showed a fold change (FC) (Tubulin (Homo sapiens) [2]) of 1.88, a fold change (FC) (Tubulin (Homo sapiens) [3]) of 4.28 and a fold change (FC) (Tubulin (Homo sapiens) [4]) of 0.93. For the same compound, the fold change (FC) (Tubulin (Homo sapiens) [5]) was 0.81, the fold change (FC) (Tubulin (Homo sapiens) [6]) was 0.31 and the fold change (FC) (Tubulin (Homo sapiens) [7]) was 0.7. The Activity (Tubulin (Homo sapiens) [8]) was over 15%.
`N#Cc1ccc(-c2c(Cl)nc3ncnn3c2N2CCCCCC2)c(F)c1` showed a fold change (FC) (Tubulin (Homo sapiens) [2]) of 7.17, a fold change (FC) (Tubulin (Homo sapiens) [3]) of 12.6 and a fold change (FC) (Tubulin (Homo sapiens) [4]) of 1.04. It also gave a fold change (FC) (Tubulin (Homo sapiens) [5]) of 0.99, a fold change (FC) (Tubulin (Homo sapiens) [6]) of 0.55 and a fold change (FC) (Tubulin (Homo sapiens) [7]) of 0.97. The logD [1, 10] was 3.15.
`COc1cc(F)c(-c2c(Cl)nc3ncnn3c2N[C@@H](C)C(F)(F)F)c(F)c1` showed a fold change (FC) (Tubulin (Homo sapiens) [2]) of 3.16, a fold change (FC) (Tubulin (Homo sapiens) [3]) of 2.07 and a fold change (FC) (Tubulin (Homo sapiens) [4]) of 0.72. The fold change (FC) (Tubulin (Homo sapiens) [5]) was 0.51, the fold change (FC) (Tubulin (Homo sapiens) [6]) was 0.64 and the fold change (FC) (Tubulin (Homo sapiens) [7]) was 0.42. For the same compound, the Activity (Tubulin (Homo sapiens) [8]) was over 15%.
In the case of `CC(C)[C@@H](C)Nc1c(-c2ccc(C#N)cc2F)c(Cl)nc2ncnn12` (stereo in doubt; 68), the logD ([1]; octanol/water) was 2.67.
In the case of `CO[C@H]1C[C@H]2CC[C@@H](C1)N2c1c(-c2c(F)cc(F)cc2F)c(Cl)nc2ncnn12`, the fold change (FC) (Tubulin (Homo sapiens) [2]) was 3.65, the fold change (FC) (Tubulin (Homo sapiens) [3]) was 7.43 and the fold change (FC) (Tubulin (Homo sapiens) [4]) was 1.12. It also gave a fold change (FC) (Tubulin (Homo sapiens) [5]) of 1.38, a fold change (FC) (Tubulin (Homo sapiens) [6]) of 0.54 and a fold change (FC) (Tubulin (Homo sapiens) [7]) of 1.11. For the same compound, the Activity (Tubulin (Homo sapiens) [9]) was “Dose-dependent effect” and the logD [1, 10] was 3.38.
With `CSc1cc(F)c(-c2c(Cl)nc3ncnn3c2N[C@@H](C)C(F)(F)F)c(F)c1` the fold change (FC) (Tubulin (Homo sapiens) [2]) was 1.75, the fold change (FC) (Tubulin (Homo sapiens) [3]) was 2.23 and the fold change (FC) (Tubulin (Homo sapiens) [4]) was 0.88. For the same compound, the fold change (FC) (Tubulin (Homo sapiens) [5]) was 0.56, the fold change (FC) (Tubulin (Homo sapiens) [6]) was 0.27 and the fold change (FC) (Tubulin (Homo sapiens) [7]) was 0.35. For the same compound, the Activity (Tubulin (Homo sapiens) [8]) was over 15%.
`CC(C)[C@@H](C)Nc1c(-c2c(F)cccc2F)c(Cl)nc2ncnn12` showed a fold change (FC) (Tubulin (Homo sapiens) [2]) of 4.36, a fold change (FC) (Tubulin (Homo sapiens) [3]) of 4.88 and a fold change (FC) (Tubulin (Homo sapiens) [4]) of 1. It also gave a fold change (FC) (Tubulin (Homo sapiens) [5]) of 0.96, a fold change (FC) (Tubulin (Homo sapiens) [6]) of 0.96 and a fold change (FC) (Tubulin (Homo sapiens) [7]) of 1.07. The logD [1, 10] was 3.16.
With `Cc1cc(F)c(-c2c(Cl)nc3ncnn3c2N[C@@H](C)C(F)(F)F)c(F)c1` the fold change (FC) (Tubulin (Homo sapiens) [2]) was 1.62, the fold change (FC) (Tubulin (Homo sapiens) [3]) was 2.73 and the fold change (FC) (Tubulin (Homo sapiens) [4]) was 0.99. For the same compound, the fold change (FC) (Tubulin (Homo sapiens) [5]) was 0.78, the fold change (FC) (Tubulin (Homo sapiens) [6]) was 0.28 and the fold change (FC) (Tubulin (Homo sapiens) [7]) was 0.48. The Activity (Tubulin (Homo sapiens) [8]) was over 15%.
In the case of `CO[C@H]1C[C@H]2CC[C@@H](C1)N2c1c(-c2c(F)cc(C#N)cc2F)c(Cl)nc2ncnn12`, the fold change (FC) (Tubulin (Homo sapiens) [2]) was 2.61, the fold change (FC) (Tubulin (Homo sapiens) [3]) was 4.32 and the fold change (FC) (Tubulin (Homo sapiens) [4]) was 0.99. It also gave a fold change (FC) (Tubulin (Homo sapiens) [5]) of 1, a fold change (FC) (Tubulin (Homo sapiens) [6]) of 0.64 and a fold change (FC) (Tubulin (Homo sapiens) [7]) of 1.06. The logD [1, 10] was 2.74.
`C[C@@H](Nc1c(-c2ccc(C#N)cc2F)c(Cl)nc2ncnn12)C(C)(C)C` gave a fold change (FC) (Tubulin (Homo sapiens) [2]) of 4.41, a fold change (FC) (Tubulin (Homo sapiens) [3]) of 7.67 and a fold change (FC) (Tubulin (Homo sapiens) [4]) of 0.86. The fold change (FC) (Tubulin (Homo sapiens) [5]) was 0.93, the fold change (FC) (Tubulin (Homo sapiens) [6]) was 0.71 and the fold change (FC) (Tubulin (Homo sapiens) [7]) was 1.24. The logD [1, 10] was 2.86.
Compound `C[C@H](Nc1c(-c2c(F)cc(OCCCO)cc2F)c(Cl)nc2ncnn12)C(F)(F)F` has an Activity (Tubulin (Homo sapiens) [8]) of over 15%.
With `Fc1cc(F)c(-c2c(Cl)nc3ncnn3c2NC2CCCCC2)c(F)c1` the fold change (FC) (Tubulin (Homo sapiens) [2]) was 1.13, the fold change (FC) (Tubulin (Homo sapiens) [3]) was 3.51 and the fold change (FC) (Tubulin (Homo sapiens) [4]) was 1.07. For the same compound, the fold change (FC) (Tubulin (Homo sapiens) [5]) was 0.99, the fold change (FC) (Tubulin (Homo sapiens) [6]) was 0.07 and the fold change (FC) (Tubulin (Homo sapiens) [7]) was 0.23. For the same compound, the Activity (Tubulin (Homo sapiens) [9]) was “Dose-dependent effect”.
Work on `CC(Nc1c(-c2c(F)cc(F)cc2F)c(Cl)nc2ncnn12)C(F)F` (stereo not given) yielded a fold change (FC) (Tubulin (Homo sapiens) [2]) of 1.28, a fold change (FC) (Tubulin (Homo sapiens) [3]) of 1.82 and a fold change (FC) (Tubulin (Homo sapiens) [4]) of 1.19. The fold change (FC) (Tubulin (Homo sapiens) [5]) was 1.17, the fold change (FC) (Tubulin (Homo sapiens) [6]) was 0.3 and the fold change (FC) (Tubulin (Homo sapiens) [7]) was 0.35. The Activity (Tubulin (Homo sapiens) [9]) was “Dose-dependent effect”.
For `C[C@H](Nc1c(-c2c(F)cc(O)cc2F)c(Cl)nc2ncnn12)C(F)(F)F`, the fold change (FC) (Tubulin (Homo sapiens) [2]) was 1.22, the fold change (FC) (Tubulin (Homo sapiens) [3]) was 4.11 and the fold change (FC) (Tubulin (Homo sapiens) [4]) was 0.84. The fold change (FC) (Tubulin (Homo sapiens) [5]) was 0.57, the fold change (FC) (Tubulin (Homo sapiens) [6]) was 0.23 and the fold change (FC) (Tubulin (Homo sapiens) [7]) was 0.77. For the same compound, the Activity (Tubulin (Homo sapiens) [8]) was over 15%.
